Published values pooled from the literature.
Compare with care: the assays were run in different laboratories.

SMILES | cell line | assay | setting | quantity | result
CCCCCCCCCCCCCCCCCCOc1ccc(CC(=O)OCC[N+]2(C)CCCCC2)cc1 | NCI-H23 | cell growth or viability, SRB | 10 µM | inhibition | 13.3%
NCCC(=O)Nc1ccccc1/N=c1\cc(-c2ccc3nc(N)oc3c2)oc2ccccc12 | MOLM-13 | cell growth or viability, CCK-8 | 1 µM | inhibition | 60.4%
Cc1c(Cl)c(=O)oc2cc(OCCCCSC#N)ccc12 | SW1573 | cell growth or viability, SRB | – | GI50 | 5.8 µM
CCCCCCCCCCCCCCCCCCOc1ccc(CC(=O)OCCC[N+](C)(C)C)cc1 | NCI-H23 | cell growth or viability, SRB | 10 µM | inhibition | 18.9%
COc1ncnc(C2CC2)c1-c1ncc2cnn(Cc3ccc(-c4nc(C(F)(F)F)cn4C(C)C)cc3)c2n1 | CHP-212 | cell growth or viability, SRB | 12.5 µM | viability | 85.3%
O=C(Nc1ccccc1/N=c1\cc(-c2ccc3c(c2)OCO3)oc2ccccc12)N1CCNCC1 | MOLM-13 | cell growth or viability, CCK-8 | 1 µM | inhibition | 1.47%
C(=N\Nc1cc(N/N=C/c2cccc3cccnc23)ncn1)/c1cccc2cccnc12 | Bel-7402 | cell growth or viability, MTT | 48 h | IC50 | 17.6 µM
CCCCCCCCCCCCCCCCCCOc1cccc(CC(=O)OCC[N+](C)(C)C)c1 | NCI-H23 | cell growth or viability, SRB | 10 µM | inhibition | 11%
CCNNC(=O)c1ccc(CN(CC(=O)NCc2ccccc2)C(=O)c2ccc(N(C)C)cc2)cc1 | A2780cisR | cell growth or viability, MTT | 72 h | IC50 | 4.62 µM
NCC(=O)Nc1ccccc1/N=c1\cc(-c2ccc3c(c2)OCCO3)oc2ccccc12 | MOLM-13 | cell growth or viability, CCK-8 | 1 µM | inhibition | -2.55%
COc1cccc2c1C(=O)c1c(O)c3c(c(O)c1C2=O)C[C@@](O)(C(=O)CO)C[C@@H]3O[C@H]1C[C@H](N)[C@H](O)[C@H](C)O1 | CHP-212 | cell growth or viability, SRB | 41.15 nM | viability | 50.8%
COc1ccc2/c(=N/c3ccccc3NC(=O)[C@H](C)N)cc(-c3ccc4c(c3)OCCO4)oc2c1 | MOLM-13 | cell growth or viability, CCK-8 | 1 µM | inhibition | 6.88%
C#Cc1cccc(Nc2ncnc3cc(OCCOC)c(OCCOC)cc23)c1 | Bel-7402 | cell growth or viability, MTT | 48 h | IC50 | > 20 µM
C[C@@H]1COCCN1c1cc(C2([S@](C)(=N)=O)CC2)nc(-c2cc[nH]c3nccc2-3)n1 | CT26 | cell growth or viability, ATP luminescence | 24 h | IC50 | 27.6 µM
CC(C)(C)[C@H](N)C(=O)Nc1ccccc1/N=c1\cc(-c2ccc3c(c2)OCO3)oc2ccccc12 | MOLM-13 | cell growth or viability, CCK-8 | 1 µM | inhibition | 4.05%
O=C(C[C@@H](C(F)F)n1ccc(F)n1)N1CCC(O)(Cn2cnc3c(cnn3-c3ccc(F)cc3)c2=O)CC1 | CHP-212 | cell growth or viability, SRB | 82.3 nM | viability | 47.2%
O=c1[nH]cc(F)c(=O)[nH]1 | Bel-7402 | cell growth or viability, MTT | 48 h | IC50 | 15.8 µM

SMILES | cell line | assay | setting | quantity | result
CCCCCCCCCCCCCCCCCCOc1ccc(CC(=O)OCC[N+](C)(C)C)cc1 | NCI-H23 | cell growth or viability, SRB | 10 µM | inhibition | 6.67%
CC(=O)O[C@H]1C(=O)[C@@]2(C)[C@H]([C@H](OC(=O)c3ccccc3)[C@]3(O)C[C@H](OC(=O)[C@H](O)[C@@H](NC(=O)c4ccccc4)c4ccccc4)C(C)=C1C3(C)C)[C@]1(OC(C)=O)CO[C@@H]1C[C@@H]2O | CHP-212 | cell growth or viability, SRB | 10 µM | viability | 5.97%
Cc1cnc(CNC(=O)c2c(=O)c3ccc(N4CCCN(C)CC4)nc3n3c2sc2ccccc23)cn1 | C6661 | cell growth or viability, MTS | 72 h | IC50 | 0.5 µM
Nc1nc2ccc(-c3c/c(=N\c4ccccc4NC(=O)C4CCNC4)c4ccccc4o3)cc2o1 (stereo not shown) | MOLM-13 | cell growth or viability, CCK-8 | 1 µM | inhibition | 41.4%
CC(C)C[C@H](NC(=O)[C@H](Cc1ccccc1)NC(=O)c1cnccn1)B(O)O | CHP-212 | cell growth or viability, SRB | 0.3704 µM | viability | 88%
CNCc1ccc(-c2cc(-c3nc(-c4ccc(S(=O)(=O)C(C)C)cc4)cnc3N)on2)cc1 | CT26 | cell growth or viability, ATP luminescence | 24 h | IC50 | 3.05 µM
O=C(N[C@@H](CSCc1ccccc1)C(=O)NO)c1ccccc1 | NCI-H1573 | cell growth or viability, MTT | 48 h | IC50 | 11.3 µM
CCCCCCCCCCCCCCCCCCOc1cccc(CC(=O)OCC[N+]2(C)CCOCC2)c1 | NCI-H23 | cell growth or viability, SRB | 10 µM | inhibition | 4.14%
COC(=O)[C@H]1[C@@H](O)[C@@]2(O)c3c(OC)cc(O[C@@H]4O[C@@H]([C@H](O)CO)CO[C@H]4OC)cc3O[C@@]2(c2ccc(OC)cc2)[C@@H]1c1ccccc1 | C6661 | cell growth or viability, MTS | 72 h | IC50 | 0.005 µM
Nc1ccccc1/N=c1\cc(-c2ccc3c(c2)OCO3)oc2ccccc12 | MOLM-13 | cell growth or viability, CCK-8 | 1 µM | inhibition | 5.39%
Cc1cc(=O)oc2cc(OCCCCSC#N)ccc12 | SW1573 | cell growth or viability, SRB | – | GI50 | 0.63 µM
CCCCCCCCCCCCCCCCCCOc1cccc(CC(=O)OCC[N+]2(C)CCCCC2)c1 | NCI-H23 | cell growth or viability, SRB | 10 µM | inhibition | 16.1%
C=C(C)[C@@H]1CC[C@]2(C)CC[C@]3(C)[C@H](CC[C@@H]4[C@@]5(C)CC[C@H](O)C(C)(C)[C@@H]5CC[C@]43C)[C@@H]12 | SIM-A9 | NO release, inhibitor, Griess | 106.7 µM, LPS-stimulated | inhibition | 1.81%
CCCCCCCCCCCCCCCCCCOc1ccccc1CC(=O)OCC[N+]1(C)CCOCC1 | NCI-H23 | cell growth or viability, SRB | 10 µM | inhibition | 33.5%
NCCC(=O)Nc1ccccc1/N=c1\cc(-c2ccc3c(c2)OCO3)oc2ccccc12 | MOLM-13 | cell growth or viability, CCK-8 | 1 µM | inhibition | 2.07%
CCCCCCCCCCCCCCCCCCOc1cccc(CC(=O)OCC[N+]2(C)CCCC2)c1 | NCI-H23 | cell growth or viability, SRB | 10 µM | inhibition | 24.6%
[NH2][Pt]([NH2])([Cl])[Cl] | NCI-H1573 | cell growth or viability, MTT | 48 h | IC50 | 75.8 µM
